The source made the active and inactive calls. The calls are words filed in the database; no cut-off is given here.
Key:
Mus musculus = test: Antiinflammatory activity in mouse assessed as increase in LPS-induced IL-10 expression at 0.3 mg/kg, po
[1] = Total clearance in Crl:CD1(ICR) mouse at 0.5 mg/kg, iv by LC-MS/MS analysis; type: ADME, organism-based; settings: in vivo
How it was run: (§1)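 Male animals received intravenous solution in DMSO/PEG400/saline (5/47.5/47.5). EDTA plasma was extracted with methanol/acetonitrile (1:1) plus internal standard and quantified by LC-MS/MS. AUC0-inf was calculated by the trapezoidal rule with terminal-phase kel extrapolation.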

[2] = Half life in Crl:CD(SD) rat at 1 mg/kg, po by LC-MS/MS analysis; type: ADME, organism-based; settings: in vivo
How it was run: (§2)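 Male animals dosed orally with a suspension in 0.5% MC. Blood was taken into EDTA 2K capillaries and plasma was stored frozen. Plasma was mixed with methanol/acetonitrile (1:1) plus internal standard, centrifuged, and drug was measured by LC-MS/MS. AUC0-inf was obtained by the trapezoidal rule, extrapolated with kel from the terminal phase. t1/2 = ln2/kel.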

[3] = Total clearance in Crl:CD(SD) rat at 1 mg/kg, iv by LC-MS/MS analysis; type: ADME, organism-based; settings: in vivo
How it was run: as §1

[4] = molecular target: T1, Formyl peptide receptor 2 (Mus musculus, UniProt O88536); test: Agonist activity at mouse FPR2 expressed in HEK 293 cells co-expressing Galpha15 measured every 1.5 sec for 80 sec by Fluo-4 NW staining based scanning fluorometric method; type: cell-based, HEK293
T1 sequence (O88536 whole entry): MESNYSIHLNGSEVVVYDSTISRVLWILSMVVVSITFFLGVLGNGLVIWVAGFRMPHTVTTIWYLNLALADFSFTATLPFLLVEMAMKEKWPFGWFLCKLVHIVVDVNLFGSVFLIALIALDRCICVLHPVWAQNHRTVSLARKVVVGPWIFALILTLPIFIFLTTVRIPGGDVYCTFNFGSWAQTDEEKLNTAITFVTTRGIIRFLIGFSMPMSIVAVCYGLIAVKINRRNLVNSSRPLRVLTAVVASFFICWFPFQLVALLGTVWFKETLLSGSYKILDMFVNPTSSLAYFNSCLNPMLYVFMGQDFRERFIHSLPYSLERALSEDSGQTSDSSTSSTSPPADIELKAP
How it was run: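 HEK293 cells were transiently co-transfected with FPR plus Gα15 (Lipofectamine 2000), then reseeded after 24 h on poly-D-lysine plates and grown one more day. Cells were loaded with Fluo-4 NW for 45 min at 37°C. Compound was added and fluorescence (ex 485/em 525 nm) read for 80 s at 1.5 s intervals. Response = maximal peak minus basal.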

[5] = Cmax in Crl:CD(SD) rat at 1 mg/kg, po by LC-MS/MS analysis; type: ADME, organism-based; set-up: route oral, dose 1 mg/kg; settings: in vivo
How it was run: as §2

fMet-Leu-Phe receptor [6] = molecular target: T2, fMet-Leu-Phe receptor (Homo sapiens, UniProt P21462); test: Agonist activity at human FPR1 expressed in CHO cells assessed as reduction cAMP accumulation incubated for 1 hr by TR-FRET assay; type: functional, cell-based
T2 sequence (P21462 whole entry): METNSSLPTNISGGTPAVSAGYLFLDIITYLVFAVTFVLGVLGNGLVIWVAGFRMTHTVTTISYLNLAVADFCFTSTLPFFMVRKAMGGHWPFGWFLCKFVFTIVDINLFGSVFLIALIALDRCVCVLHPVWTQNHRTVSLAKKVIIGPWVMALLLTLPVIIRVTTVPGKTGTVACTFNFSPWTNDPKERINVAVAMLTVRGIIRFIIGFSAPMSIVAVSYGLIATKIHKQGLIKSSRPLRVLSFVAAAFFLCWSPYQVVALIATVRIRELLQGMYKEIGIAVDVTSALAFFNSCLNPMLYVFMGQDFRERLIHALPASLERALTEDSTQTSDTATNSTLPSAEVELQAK
How it was run: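 CHO cells overexpressing the receptor were used, 2,000 hFPR2 or 4,000 hFPR1 cells/well. Cells were incubated 30 min at room temperature with compound (1.7 nM-100 µM, 1% DMSO), IBMX 200 µM and forskolin (5 µM for FPR2, 10 µM for FPR1) in DPBS/0.1% BSA. cAMP was read by HTRF after 1 h lysis against a standard curve. Data were fitted to a 4-parameter logistic, average of ≥2 occasions.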

[7] = Volume of distribution at steady state in Crl:CD1(ICR) mouse at 0.5 mg/kg, iv by LC-MS/MS analysis; type: ADME, organism-based; settings: in vivo, read-out: Vdss
How it was run: as §1

[8] = AUC (0 to infinity) in BALB/cCrSlc mouse at 1 mg/kg, po by LC-MS/MS analysis; type: ADME, organism-based; set-up: time infinity, route oral, dose 1 mg/kg; settings: in vivo
How it was run: as §2

[9] = Half life in BALB/cCrSlc mouse at 1 mg/kg, po by LC-MS/MS analysis; type: ADME, organism-based; settings: in vivo
How it was run: as §2

[10] = Volume of distribution at steady state in Crl:CD(SD) rat at 1 mg/kg, iv by LC-MS/MS analysis; type: ADME, organism-based; settings: in vivo, read-out: Vdss
How it was run: as §1

[11] = In vivo […] in mouse assessed as reduction in LPS-induced neutrophil infiltration in BALF cells at 1 mg/kg, po relative to control; type: functional
How it was run: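 Mice were given LPS and dosed orally at 1 mg/kg. Neutrophils in BALF were counted, and percent inhibition was calculated.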

[12] = Half life in Beagle dog at 1 mg/kg, po by LC-MS/MS analysis; type: ADME, organism-based, Canis lupus familiaris; settings: in vivo
How it was run: as §2

[13] = Volume of distribution at steady state in cynomolgus monkey at 1 mg/kg, iv by LC-MS/MS analysis; type: ADME, organism-based, Macaca fascicularis; settings: in vivo, read-out: Vdss
How it was run: as §1

fMet-Leu-Phe receptor [14] = molecular target: T3, fMet-Leu-Phe receptor (Mus musculus, UniProt P33766); test: Agonist activity at mouse FPR1 expressed in CHO cells assessed as reduction cAMP accumulation incubated for 1 hr by TR-FRET assay; type: functional, cell-based
T3 sequence (P33766 whole entry): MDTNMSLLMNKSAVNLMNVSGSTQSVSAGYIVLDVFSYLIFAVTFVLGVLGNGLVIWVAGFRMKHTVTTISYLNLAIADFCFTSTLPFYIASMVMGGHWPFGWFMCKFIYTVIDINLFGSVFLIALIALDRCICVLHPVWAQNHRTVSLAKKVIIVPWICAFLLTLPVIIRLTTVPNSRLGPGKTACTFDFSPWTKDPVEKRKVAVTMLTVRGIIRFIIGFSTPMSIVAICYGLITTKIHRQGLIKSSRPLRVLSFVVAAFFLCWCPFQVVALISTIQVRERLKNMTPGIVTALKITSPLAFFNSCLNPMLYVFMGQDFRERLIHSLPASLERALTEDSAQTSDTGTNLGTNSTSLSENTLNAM

[15] = Clearance in dog hepatocytes at 0.1 umol/l and measured for 6 hrs by LC-MS/MS analysis; type: ADME, cell-based, Canis lupus familiaris, Hepatocyte; settings: dose 0.1 µmol/L, read-out: CLH
How it was run: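 Hepatocytes (1 × 10⁶ cells/mL) in modified Krebs–Henseleit buffer were preincubated 5 min at 37°C, then given 0.1 µmol/L compound. Samples were taken at 0, 1, 2, 4 and 6 h and analysed by LC-MS/MS, in duplicate. kel came from 0-2 h points. CLint was scaled by hepatocellularity and liver weight (mL/min/kg).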

fMet-Leu-Phe receptor [16] = molecular target: T2, fMet-Leu-Phe receptor; test: Agonist activity at human FPR1 expressed in HEK 293 cells co-expressing Galpha15 measured every 1.5 sec for 80 sec by Fluo-4 NW staining based scanning fluorometric method; type: cell-based, HEK293
[17] = Cmax in Beagle dog at 1 mg/kg, po by LC-MS/MS analysis; type: ADME, organism-based, Canis lupus familiaris; set-up: route oral, dose 1 mg/kg; settings: in vivo
How it was run: as §2

COc1cc(F)c([C@@H]2CNC(=O)[C@H]2NC(=O)Nc2ccccc2)c(F)c1 [BMS-986235]
Activity (Mus musculus): Active | clearance [1]: 90 mL/min/kg | half-life [2]: 3.8 h | clearance [3]: 49 mL/min/kg | EC50 [4]: 3.4 nM | Cmax [5]: 240 nM | EC50 (fMet-Leu-Phe receptor [6]): 400 nM | Vd [7]: 3.5 L/kg | AUC(0-inf) [8]: 0.12 µM·h | half-life [9]: 0.68 h | Vd [10]: 3 L/kg | inhibition in vivo at 1 mg/kg [11]: 88% | half-life [12]: 2.5 h | Vd [13]: 1.2 L/kg | EC50 (fMet-Leu-Phe receptor [14]): 500 nM | CLint scaled at 0.1 µM [15]: 50 mL/min/kg | EC50 (fMet-Leu-Phe receptor [16]): 2800 nM | Cmax [17]: 820 nM

From ChEMBL document CHEMBL4725241, “Discovery of BMS-986235/LAR-1219: A Potent Formyl Peptide Receptor 2 (FPR2) Selective Agonist for the Prevention of Heart Failure” (J Med Chem, 2020)
